From ChEMBL document CHEMBL1138424, “Solid phase-assisted synthesis and screening of a small library of N-(4-hydroxyphenyl)retinamide (4-HPR) analogs” (2007)
Activity calls are given as the source filed them. No cut-off for these calls is given here.

system: MCF7; experiment: Growth inhibition of human MCF7 cells at 10 uM after 48 hrs by fluorescein diacetate cell viability assay relative to 4-HPR; type: functional
In short: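 MCF-7 human breast cancer cells received a single dose at a final 10−5M, with vehicle at 0.2% ethanol. Live cells were counted 48 hrs later by fluorescein diacetate viability assay. Activity was scored on a +/++/+++ scale against 4-HPR.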

Row | Compound | Activity
1 | CC1=C(/C=C/C(C)=C/C=C/C(C)=C/C(=O)Nc2ccc([N+](=O)[O-])cc2O)C(C)(C)CCC1 | >=100%
2 | CC1=C(/C=C/C(C)=C/C=C/C(C)=C/C(=O)Nc2ccc(N)cc2)C(C)(C)CCC1 | >=50%
3 | CC1=C(/C=C/C(C)=C/C=C/C(C)=C/C(=O)Nc2cc([N+](=O)[O-])ccc2O)C(C)(C)CCC1 | >=25%
4 | CC1=C(/C=C/C(C)=C/C=C/C(C)=C/C(=O)Nc2ccc(O)cc2)C(C)(C)CCC1 [FENRETINIDE] | >=100%
5 | CC1=C(/C=C/C(C)=C/C=C/C(C)=C/C(=O)Nc2ccc(O)c(Cl)c2)C(C)(C)CCC1 | >=50%
6 | COc1ccc(NC(=O)/C=C(C)/C=C/C=C(C)/C=C/C2=C(C)CCCC2(C)C)cc1 | >=25%
7 | CC1=C(/C=C/C(C)=C/C=C/C(C)=C/C(=O)Nc2ccc(Cl)cc2)C(C)(C)CCC1 | >=25%
8 | COC(=O)c1ccc(NC(=O)/C=C(C)/C=C/C=C(C)/C=C/C2=C(C)CCCC2(C)C)c(O)c1 | >=25%
9 | CC1=C(/C=C/C(C)=C/C=C/C(C)=C/C(=O)Nc2ccc(Cl)c(Cl)c2)C(C)(C)CCC1 | >=25%
10 | CC1=C(/C=C/C(C)=C/C=C/C(C)=C/C(=O)Nc2cc(Cl)ccc2O)C(C)(C)CCC1 | >=50%
11 | CC1=C(/C=C/C(C)=C/C=C/C(C)=C/C(=O)N(C)c2ccc(O)cc2)C(C)(C)CCC1 | >=25%
12 | CC1=C(/C=C/C(C)=C/C=C/C(C)=C/C(=O)Nc2ccc(C)cc2O)C(C)(C)CCC1 | >=50%
13 | CC1=C(/C=C/C(C)=C/C=C/C(C)=C/C(=O)Nc2cccc(CO)c2)C(C)(C)CCC1 | >=25%
14 | COC(=O)c1cc(NC(=O)/C=C(C)/C=C/C=C(C)/C=C/C2=C(C)CCCC2(C)C)ccc1O | >=25%
15 | CC1=C(/C=C/C(C)=C/C=C/C(C)=C/C(=O)Nc2ccc(C)c(O)c2)C(C)(C)CCC1 | >=100%
16 | CC1=C(/C=C/C(C)=C/C=C/C(C)=C/C(=O)Nc2ccccc2C(=O)O)C(C)(C)CCC1 | >=25%
17 | CC1=C(/C=C/C(C)=C/C=C/C(C)=C/C(=O)Nc2ccccc2)C(C)(C)CCC1 | >=25%

system: MCF7; experiment: Induction of apoptosis in human MCF7 cells at 10 uM after 48 hrs by TUNEL assay relative to 4-HPR; type: functional, cell-based
In short: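 MCF-7 cells received a single dose at 10−5M, with vehicle as control. After 48 hr the % of TUNEL-labeled cells was scored. Values are means (+SEM) of three independent cell culture experiments, compared with standard 4-HPR.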

Row | Compound | Activity
18 | CC1=C(/C=C/C(C)=C/C=C/C(C)=C/C(=O)Nc2ccc([N+](=O)[O-])cc2O)C(C)(C)CCC1 | Active
19 | COC(=O)c1ccc(NC(=O)/C=C(C)/C=C/C=C(C)/C=C/C2=C(C)CCCC2(C)C)c(O)c1 | Active
20 | CC1=C(/C=C/C(C)=C/C=C/C(C)=C/C(=O)Nc2ccc(C)c(O)c2)C(C)(C)CCC1 | Active
